High-throughput results: PubChem, several laboratories
A selection: hits, their analogues and other compounds. The true share with any hit is near 1.9%.
Runt-SMMHC FRET – inhibitors of RUNX1 Runt–CBFb-SMMHC binding, primary screen, biochemical, FRET, Cerulean-Runt, Venus-CBFb-SMMHC, uHTS. hit rate 0.74% among 220,000. Runt-related transcription factor 1 (Homo sapiens) + Core-binding factor subunit beta …. inhibition, % at 20 µM. Cerulean-Runt/Venus-CBFb-SMMHC FRET ratio 530/480, 1 h;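 active means mean inhibition across duplicate retests at 20 µM reaching about 50%, limit read from the data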;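 further: 0% = DMSO wells and 100% = wells with excess untagged CBFb-SMMHC; inhibitors lower the FRET ratio by blocking Runt binding to CBFb-SMMHC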
Target sequence (Q01196 whole entry, looked up): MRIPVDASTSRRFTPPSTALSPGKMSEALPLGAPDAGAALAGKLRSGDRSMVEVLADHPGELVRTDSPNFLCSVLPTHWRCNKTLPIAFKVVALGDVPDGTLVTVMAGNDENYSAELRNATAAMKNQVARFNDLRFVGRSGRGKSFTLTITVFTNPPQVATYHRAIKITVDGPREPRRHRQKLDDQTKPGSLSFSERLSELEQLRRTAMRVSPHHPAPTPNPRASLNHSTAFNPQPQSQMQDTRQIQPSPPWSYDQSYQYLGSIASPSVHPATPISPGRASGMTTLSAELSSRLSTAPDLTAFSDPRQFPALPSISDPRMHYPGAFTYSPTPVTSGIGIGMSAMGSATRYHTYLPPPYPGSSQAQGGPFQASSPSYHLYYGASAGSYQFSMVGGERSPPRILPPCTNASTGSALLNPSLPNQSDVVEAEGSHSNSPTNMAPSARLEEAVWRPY
Target sequence (Q13951 whole entry, looked up): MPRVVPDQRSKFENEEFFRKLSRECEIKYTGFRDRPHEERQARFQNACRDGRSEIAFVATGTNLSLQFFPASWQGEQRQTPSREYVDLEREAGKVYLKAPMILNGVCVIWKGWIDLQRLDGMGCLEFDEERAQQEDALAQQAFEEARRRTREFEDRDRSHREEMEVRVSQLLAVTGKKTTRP
Runt-CBFb FRET – inhibitors of RUNX1 Runt–CBFb binding, primary screen, biochemical, FRET, Cerulean-Runt, Venus-CBFb, uHTS. Runt-related transcription factor 1 (Homo sapiens) + Core-binding factor subunit beta …. Cerulean-Runt/Venus-CBFb FRET ratio 530/480, 1 h. hit rate 0.46% among 220,000. inhibition, % at 20 µM;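 active means inhibition over about 50% at 20 µM in the single-dose screen, limit read from the data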;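 further: 0% = DMSO wells and 100% = excess unlabeled CBFb competitor control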
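test system = Cerulean-tagged RUNX1 Runt domain (FRET donor) fusion protein | reagent = Venus-CBFb binding partner, 100 nM | incubation = protein complex preformed 1 h, compound exposure 1 h, room temperature, dark | detection = FRET fluorescence | read-out basis = loss of energy transfer signal | controls = 5 µM unlabeled CBFb as full-inhibition high control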
Hck-Nef inh – inhibitors of Nef-activated human Hck kinase, primary screen, biochemical, Z-Lyte FRET, 384-well, Hck-YEEI. Tyrosine-protein kinase HCK (Homo sapiens), P08631. Recombinant Hck-YEEI plus Nef, Z-Lyte FRET kinase assay. inhibition, % at 20 µM. hit rate 0.68% among 220,000. AID 463187, 2010;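 active means Hck-Nef kinase inhibition above about 50%, limit read from the data; inactive means inhibition below that limit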;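 further: 0% = DMSO with Hck plus Nef and 100% = Hck alone without Nef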
RanGTP-Impb inh – inhibitors of RanGTP-importin-beta interaction, primary screen, biochemical, FRET, CFP-Ran, YFP-importin-beta, homogeneous; cell-free CFP-Ran/YFP-importin-beta FRET ratio; inhibition, % (no concentration beside the values); hit rate 1.1% among 300,000;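 active means more than half of the replicate wells show a fall in the fluorescence ratio signal beyond about 16%, limit read from the data, passing the limit was not always enough; inconclusive means exactly half of the replicate wells pass the set limit; inactive means fewer than half of replicates pass the limit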;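 further: 0% = DMSO wells and 100% = Ran loaded with GDP instead of GTP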
Tb hexokinase – Trypanosoma brucei hexokinase 1 inhibitors, primary screen, biochemical, G6PDH-coupled NADH absorbance, MLSCN library. hexokinase 1 [Trypanosoma brucei]. recombinant TbHK1, G6PDH-coupled NADH A340. inhibition, % at 10 µM. hit rate 0.11% among 220,000. AID 1430, 2008;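 active means inhibition of 50% or more in the single-dose primary screen; inactive means inhibition below 50%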
Hck Nef conf – retest of Hck:Nef kinase inhibitor hits, confirmation, biochemical, Z-Lyte FRET, 384-well, p-Tyr peptide counterscreen; shares compounds with Hck-Nef inh; Recombinant Hck-YEEI:Nef, Z-Lyte FRET kinase assay; calls only at 10 µM; hit rate 28% among 1,300; AID 463188, 2010;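 active means average inhibition of at least 50%, with Z-scores no higher than 3 in both the phospho-tyrosine peptide and fluorescence counterscreens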
* marks the source's active call; other numbers are inactive results; i = inactive; ? = inconclusive; . = not tested or not shown; + = active, no number.

SMILES	Runt-SMMHC FRET	Runt-CBFb FRET	Hck-Nef inh	RanGTP-Impb inh	Tb hexokinase	Hck Nef conf
CC1CCN(S(=O)(=O)c2ccc3c(c2)NC(=O)CS3)CC1	.	.	.	-1	.	.
CCN1CCc2nc(SCC(=O)Nc3ccc(OC)cc3)c(C#N)cc2C1	94*	21	18	?	-1	.
Cn1c(N/N=C2\CCCc3ccccc32)nc2c1c(=O)n(Cc1ccc(F)cc1)c(=O)n2C	0	-2	56*	5	-22	i
CCN(CC)c1ccc2cc(-c3nc(-c4ccc(OC)cc4)cs3)c(=O)oc2c1	62*	20	-10	.	9	.
ClC1(CNc2ccccc2)CCN(Cc2ccccc2)CC1	.	.	.	3	.	.
Cc1cc(C)n(Cc2ccc(C(=O)O)cc2)n1	-2	-2	-1	3	-19	.
CC(=O)Nc1sc(N/N=C/c2ccc(C)cc2)nc1-c1ccc(C)cc1	-4	4	60*	-2	-12	i
C(=C\n1nnc2ccccc21)/c1ccc[nH]1	.	.	.	-3	.	.
Cc1nc2nc(-c3ccccc3)cn2nc1C	60*	46	0	111*	-11	.
COc1ccc(OC)c(CNS(=O)(=O)c2cc(CN3C(=O)c4cccnc4C3=O)ccc2OC)c1	.	.	.	1	.	.
O=C(OCC(=O)N1CCN(C(=O)c2ccco2)CC1)c1cc(-c2ccc(Cl)c(Cl)c2Cl)nc2ccccc12	-7	-16	50*	4	-26	+
CCSc1nc2c(cnn2-c2ccccc2)c(=O)n1N	1	0	59*	0	-6	+
Cc1cc(C(=O)O)ccc1-c1ccc(CO)o1	2	7	-18	2	4	.
CCC(=O)OC1(C)C(=O)C=C2C=C(c3ccsc3)OC=C2C1=O (centres undefined)	-19	4	65*	3	-17	+
Cc1cc2cc(C#N)c(N3CCOCC3)nc2cc1Cl	.	.	.	7	.	.
O=C(Nc1cccc(C(F)(F)F)c1)c1cc2c(s1)-c1ccccc1OC2	87*	45	13	41*	-9	.
Cc1cc(/C=N/Nc2ccc([N+](=O)[O-])cn2)c(C)n1-c1ccc(C(=O)O)cc1	-46	-14	79*	5	-4	i
O=C(O)c1ccc(Nc2nc(-c3ccccc3)nc3ccccc23)cc1	.	.	.	-1	.	.
CC(C)C[C@H](NC(=O)c1cc2cc(Cl)ccc2n1C)C(=O)N1CCC(C(=O)O)CC1	.	.	.	-4	.	.
Cc1ccc(NC(=O)CN2C(=O)S/C(=C/c3ccc(O)c([N+](=O)[O-])c3)C2=O)cc1C	-22	-11	64*	.	23	+
Cc1sc2nc3ccc(NCc4ccco4)nn3c(=O)c2c1C	60*	6	3	7	-2	.
C(=N\Nc1nc2ccccc2[nH]1)/c1ccc2c(c1)OCO2	2	2	-9	-1	-47	.
Cc1cc(NC(=O)c2cccs2)n(-c2nc3ccccc3[nH]2)n1	-3	-1	85*	1	-11	i
Cc1nc(C)n(C(C)CNS(=O)(=O)c2ccc(Cl)cc2)n1 (centres undefined)	.	.	.	2	.	.
CCC(=O)N1CCc2cc(S(=O)(=O)NCCC(=O)N3CCN(c4cccc(C)c4)C(C)C3)ccc21 (centres undefined)	.	.	.	4	.	.
SMILES	Runt-SMMHC FRET	Runt-CBFb FRET	Hck-Nef inh	RanGTP-Impb inh	Tb hexokinase	Hck Nef conf
COc1ccc(C(=O)Nc2ccccc2C(=O)NC(Cc2ccc(O)cc2)C(=O)NNC(=O)c2ccccc2Cl)cc1 (centres undefined)	-8	-1	66*	-4	16	i
O=c1cc(CCl)nc2sc3ccccc3n12	-6	-2	61*	-2	-7	i
CC1=NN2C(=N)/C(=C\c3cc(C)n(-c4ccccc4)c3C)C(=O)N=C2S1	4	-7	25	39*	-1	.
CCOc1cc(-c2cc(-c3ccccc3)nc(N)c2C#N)ccc1O	-4	1	-1	7	-21	.
CCC(C)NC(=O)CCC(=O)Nc1ccc2nc(N3CC(C)CC(C)C3)cc(C)c2c1 (centres undefined)	-2	-2	52*	2	-12	i
COc1cc(/C=C(\C#N)C(=O)NC2CCCCC2)ccc1OCc1ccc(C(=O)O)cc1	2	1	52*	21*	-15	i
O=C(N/N=C\C=C\c1ccc2c(c1)OCO2)C1COc2cc3ccccc3cc2O1 (centres undefined)	2	1	4	19*	-8	.
COC(=O)c1sc(N)c(C(=O)OC)c1COC(=O)[C@@H](NS(=O)(=O)c1cccc(Cl)c1)C(C)C	-3	-1	79*	-2	-5	+
C/C=C\C=C\C(=O)N1CC2(CC(c3cccc(NC(=O)CC(c4ccccc4)c4ccccc4)c3)=NO2)C[C@H]1C(N)=O (some centres undefined)	2	4	78*	-1	-10	i
N=c1oc2ccccc2cc1-c1nc(-c2ccccc2)cs1	-160	-60	-1	44*	1	.
COc1ccc(/C=N/Nc2nc(-c3ccc(C)cc3)c(NC(C)=O)s2)cc1OC	-3	6	99*	6	-46	+
COc1ccc(C2=CC3=C(Br)C(=O)C(C)(OC(=O)c4ccco4)C(=O)C3=CO2)cc1 (centres undefined)	-31	5	92*	-1	-19	+
O=C(NNS(=O)(=O)c1ccc(F)cc1)C1CCN(Cc2cccc(F)c2)CC1	-2	-1	14	2	1	.
Cc1cc(C)nc(SCCn2c(N3CC(C)OC(C)C3)nc3c2c(=O)n(C)c(=O)n3C)n1 (centres undefined)	0	-1	-10	4	5	.
Clc1ccc(OCc2noc(-c3ccsc3)n2)c(Cl)c1	1	0	1	1	1	.
Cc1c(Cc2ccccc2)c(=O)oc2cc(O)cc(O)c12	63*	24	42	4	-15	.
CCC(C)(C)NC(=O)C(c1ccccn1)N(C(=O)c1csnn1)c1ccc(C)cc1 (centres undefined)	0	-2	18	1	-6	.
c1ccc(-c2nnc(-c3ccccn3)nn2)nc1	.	.	.	1	.	.
O=C(NNC(=O)c1ccc(F)cc1F)c1ccc(-n2cnnn2)cc1	.	.	.	-2	.	.
Cc1ccc(N=C2NC(=O)/C(=C/C=C/c3ccco3)S2)cc1	-31	2	97*	2	3	i
